# In the RNAGym collection of RNA variant scans (doi:10.1126/science.aae0568):
# Variants at the floor of the assay were thinned out.
# B1: tRNA (parent)
# chain: GUUCCGUUGGCGUAAUGGUAACGCGUCUCCCUCCUAAGGAGAAGACUGCGGGUUCGAGUCCCGUACGGAACG
# Variants of: B1
# Assay: yeast fitness relative to wild type (ratio to wild type); higher = fitter; tRNA-Arg(CCU), competitive growth, 37 C, YPD
# Summary of the method: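 Changes in genotype frequencies gave Darwinian fitness relative to wild type. Frequencies were read by 100-nucleotide paired-end sequencing of gene amplicons before and after pooled Saccharomyces cerevisiae strains, carrying tRNA-Arg(CCU) gene variants at the native locus, were competed in YPD at 37°C for 24 hours in six replicates. A genotype was kept only with ≥ 100 starting reads, and estimates < 0.5 were set to 0.5.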
row,Variant,yeast fitness
1,GUUCCGUUGGCGUAGUGGUAACGCGUCUCCCUCCUUAGGAGAAGACUGCGGGUUCGAGUCCCGUACGGAACG [A15G A36U],0.679
2,GUUCCGUUGGCGUAGUGGUAACGCGUCUCCCUCCUGAGGAGAAGACUGCGGGUUCGAGUCCCGUACGGAACG [A15G A36G],0.867
3,GUUCCGUUGGCGUAGUGGUAGCGCGUCUCCCUCCUAAGGAGAAGACUGCGGCUUCGAGUCCAGUACGGAACG [A15G A21G G52C C62A],0.616
4,GUUCCGUUGGCGUAGUGGUCACGCGUCUCCCUCAUAAGGAGAAGACUGCGGGUUCGAGUCCCGUACGGAACG [A15G A20C C34A],≤ 0.5
5,GUUCCGUUGGCGUAGUGGUAACGCGUCUCCCUCCUAAGGGGAAGACUGCGGGUUCGAGUCCCGUGCGGAACG [A15G A40G A65G],0.663
6,GUUCCGUUGGCGUAGUGGUAACGCGUCUCCCUCCUAGGGAGAAGACUGCGGGUUCGAGUCCCGUACGGAACG [A15G A37G],0.795
7,GUUCCGUUGGCGUAGUGGUAACGCGUCUCCCUCCUACGGAGAAGACUGCGGGUUCGAGUCCCGUACGGAACG [A15G A37C],0.666
8,GUUCCGUUGGCGUAGUGGUUACGCGUCUGCCUCCUAAGGAGAGGACUGCGGGUUCGAGUCCCGUACGGAACG [A15G A20U C29G A43G],≤ 0.5
9,GUUCCGUUGGCGUAGUGGUAUCGCGUCUCCCUCCUUAGGAGAAGACUGUGGCUUCGAGUCCAGUACAGAACG [A15G A21U A36U C49U G52C C62A G67A],≤ 0.5
10,GUUCCGUUGGCGUAGUGGUAACGCGUCUCCCUCCUAAGGAGCAGCCUACGGGUUCGAGUCCCGUACGGAACG [A15G A42C A45C G48A],0.63
11,GUUCCGUUGGCGUAGUGGUGACGCGUCUCCCUCCUAAGGAGAAGACUGAGGGUUCGAGUCUAGUACCGAACG [A15G A20G C49A C61U C62A G67C],≤ 0.5
12,GUUCCGUUGGCGUAGUGGUUACGCGUCUCCCUCCUAAGGAGAAGACUGCGGGUUCGUGUUCCGUACGGAACG [A15G A20U A57U C60U],≤ 0.5
13,GUUCCGUUGGCGUAGUGGUUACGCGCCUGCCACCUAAGGAGAAGACUGCGGGUUCGAGUCCCGUACGGAACG [A15G A20U U26C C29G U32A],0.591
14,GUUCCGUUGGCGUAGUGGUAACGCGUCUCCCUCCUAAGGAGAUGACUGCGGGUUCGAGUCCCGUACGGCACG [A15G A43U A69C],0.8
15,GUUCCGUUGGCGUAGUGGUGACGCGUCUCCCUCCUAAGGAGAAGACUGAGGGUUCGAGUCCUAUACGGAACG [A15G A20G C49A C62U G63A],≤ 0.5
16,GUUCCGUUGGCGUAGUGGUAACGCGUCUCCCUCCUACGGAGAAGACUGCCGGUUCGAGUCCCGUACGGAACG [A15G A37C G50C],0.601
17,GUUCCGUUGGCGUAGUGGUAACGCGUCUCCCUCCUAAGGAGAGGACUGCGGGUUCGAGUCCCGUACGGAACG [A15G A43G],0.975
18,GUUCCGUUGGCGUAGUGGUAACGCGUCUCCCUCCUUAGGAGAAGACUGCGGGUUUGAGUCCCGUUCGGAACG [A15G A36U C55U A65U],≤ 0.5
19,GUUCCGUUGGCGUACUGGUAACGCGUCUCCCUCCUAAGGAGAAGACAGCGGAUUCGAGUCCCGUACGGAACG [A15C U47A G52A],0.576

row,Variant,yeast fitness
1,GUUCCGUUGGCGUAGUGGUAGCGCGUCUGCCUCCUAAGGAGGAGACUGCGGGUUAGAGUCCCGUACGGAACG [A15G A21G C29G A42G C55A],≤ 0.5
2,GUUCCGUUGGCGUAGUGGUGACGCGUCUCCCUCCUAAGGAGAAGACUACGGGUUCGAGUCCCGUACGGAACG [A15G A20G G48A],0.738
3,GUUCCGUUGGCGUAGUGGUAACGCGUCUCCCUCCUAAGGAGAAGACUGCGGGUUCGAGUCCCGUGCGGACCG [A15G A65G A70C],0.714
4,GUUCCGUUGGCGUAGUGGUCACGGGUCUCCCUCCUAAGGAGAAGACUGCGGGUUCGAGUCCCGUACGGAACG [A15G A20C C24G],0.626
5,GUUCCGUUGGCGUAGUGGUAUCGCGUCUCCCUCCUAAGGAGAAGACUGCGGGUUCGAGUCCCAUACGGAACG [A15G A21U G63A],0.627
6,GUUCCGUUGGCGUAGUGGUAGCGCGUCUCCCUCCUAAGGAGAAGACUGCGGGUUCGAGUCCCGUACGGAACG [A15G A21G],1.02
7,GUUCCGUUGGCGUAGUGGUAACGCGUCUCCCUCCUCAGGAGAAGACUGCAGGUUCGAGUCCCGUACGGAACG [A15G A36C G50A],≤ 0.5
8,GUUCCGUUGGCGUAGUGGUAUCGCGUCUCCCUCCUACGCAGAAGACUGCGGGUUCGUGUCCUGUACGGAACG [A15G A21U A37C G39C A57U C62U],≤ 0.5
9,GUUCCGUUGGCGUAGUGGUAGCGCGUCUCCCUCCUAAGGAGCAGAAUGCGGGUUCGAGUCCCGUACGGAACG [A15G A21G A42C C46A],≤ 0.5
10,GUUCCGUUGGCGUAGUGGUGCCGCGUCUCCUUCCUAAGGAGAAGACUGCGGGUUCGAGUCCCGUACGGAACG [A15G A20G A21C C31U],≤ 0.5
11,GUUCCGUUGGCGUAGUGGUAACGCGUCUCCCUCCUACGGAGAAGACUCCGGGUUCGAGUCCCGUACGGAACG [A15G A37C G48C],≤ 0.5
12,GUUCCGUUGGCGUAGUGGUAACGCGUCUCCCUCCUAAGGAGAAGACUGCGGGUUCGAGUCCCGUACGGCACG [A15G A69C],0.999
13,GUUCCGUUGGCGUAGUGGUCACGCGUCUCCCUCCUAAGGAGAAGACUGCGGGUACGAGUCCCGUACGGAACG [A15G A20C U54A],≤ 0.5
14,GUUCCGUUGGCGUAGUGGUAACGCGUCUCCCUCCUAAGGAGCAGACUGCGGGUUCGAGUCCCGUACGGAACG [A15G A42C],0.863
15,GUUCCGUUGGCGUAGUGGUAACGCGUCUCCCUCCUAGAGAGAAGUCUGCGGGUUCGAGUCCCGUACGGAACG [A15G A37G G38A A45U],0.507
16,GUUCCGUUGGCGUAGUGGUAACGCGUCUCCCUCCUCAGGAGAAGACACCGGGUGCGAGUCCCGUCCGGAACG [A15G A36C U47A G48C U54G A65C],≤ 0.5
17,GUUCCGUUGGCGUAGUGGUAACGCGUCUCCCUCCUAUGGAGACGACUGCGGGUUCGAGUCCCGUACGGAACG [A15G A37U A43C],0.518
18,GUUCCGUUGGCGUAGUGGUACCGCGUCUCCCUCCUAAGCAGAAGGCUGCGGGCUCGAGUCCCGUACGGAACG [A15G A21C G39C A45G U53C],≤ 0.5
19,GUUCCGUUGGCGUAGUGGUACCGCGUCUCCCUCUUAAGGAGAAGACUGCGGGUUCGAGUCUCGUACGGAACG [A15G A21C C34U C61U],≤ 0.5
